The text below walks through data of ChEMBL document CHEMBL2016515, “Triazoloamides as potent γ-secretase modulators with reduced hERG liability” (Bioorg Med Chem Lett, 2012).

Where only a bound is given, the exact number is not on record here.

For orientation: IC50 means the midpoint of a concentration-inhibition curve. Read a high IC50 as weaker potency.

Test [1] has as its target Gamma-secretase. Description: Inhibition of gamma secretase-mediated amyloid beta40 production in human SH-SY5Y cells overexpressing beta-APP C-terminal SPA4CT by electrochemiluminescent analysis. The test is classed as cell-based. A digest of the protocol: (§1)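 Each compound tested in at least two independent experiments; values reported in μM.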
For test [2], the target named is Gamma-secretase. Description: Inhibition of gamma secretase-mediated amyloid beta42 production in human SH-SY5Y cells overexpressing beta-APP C-terminal SPA4CT by electrochemiluminescent analysis. The test is classed as cell-based. A digest of the protocol:
as §1

A short description of test [3]: Inhibition of gamma-secretase-mediated notch intracellular domain cleavage in HeLa cells by luciferase reporter gene assay. The test is classed as cell-based. A digest of the protocol:
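Split-luciferase complementation: γ-secretase cleavage of NotchΔE frees NICD fused to N-terminal luciferase, which enters the nucleus and binds RBP-Jk fused to C-terminal luciferase. Total luminescence is read after adding luciferin to lysed cells. At least two independent experiments; values in μM.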
For orientation: Reporter assays use an easily measured gene product as a stand-in for the process of interest.

Test [4] deals with Voltage-gated inwardly rectifying potassium channel KCNH2 (Homo sapiens, UniProt Q12809).
Voltage-gated inwardly rectifying potassium channel KCNH2, sequence (Q12809 whole entry): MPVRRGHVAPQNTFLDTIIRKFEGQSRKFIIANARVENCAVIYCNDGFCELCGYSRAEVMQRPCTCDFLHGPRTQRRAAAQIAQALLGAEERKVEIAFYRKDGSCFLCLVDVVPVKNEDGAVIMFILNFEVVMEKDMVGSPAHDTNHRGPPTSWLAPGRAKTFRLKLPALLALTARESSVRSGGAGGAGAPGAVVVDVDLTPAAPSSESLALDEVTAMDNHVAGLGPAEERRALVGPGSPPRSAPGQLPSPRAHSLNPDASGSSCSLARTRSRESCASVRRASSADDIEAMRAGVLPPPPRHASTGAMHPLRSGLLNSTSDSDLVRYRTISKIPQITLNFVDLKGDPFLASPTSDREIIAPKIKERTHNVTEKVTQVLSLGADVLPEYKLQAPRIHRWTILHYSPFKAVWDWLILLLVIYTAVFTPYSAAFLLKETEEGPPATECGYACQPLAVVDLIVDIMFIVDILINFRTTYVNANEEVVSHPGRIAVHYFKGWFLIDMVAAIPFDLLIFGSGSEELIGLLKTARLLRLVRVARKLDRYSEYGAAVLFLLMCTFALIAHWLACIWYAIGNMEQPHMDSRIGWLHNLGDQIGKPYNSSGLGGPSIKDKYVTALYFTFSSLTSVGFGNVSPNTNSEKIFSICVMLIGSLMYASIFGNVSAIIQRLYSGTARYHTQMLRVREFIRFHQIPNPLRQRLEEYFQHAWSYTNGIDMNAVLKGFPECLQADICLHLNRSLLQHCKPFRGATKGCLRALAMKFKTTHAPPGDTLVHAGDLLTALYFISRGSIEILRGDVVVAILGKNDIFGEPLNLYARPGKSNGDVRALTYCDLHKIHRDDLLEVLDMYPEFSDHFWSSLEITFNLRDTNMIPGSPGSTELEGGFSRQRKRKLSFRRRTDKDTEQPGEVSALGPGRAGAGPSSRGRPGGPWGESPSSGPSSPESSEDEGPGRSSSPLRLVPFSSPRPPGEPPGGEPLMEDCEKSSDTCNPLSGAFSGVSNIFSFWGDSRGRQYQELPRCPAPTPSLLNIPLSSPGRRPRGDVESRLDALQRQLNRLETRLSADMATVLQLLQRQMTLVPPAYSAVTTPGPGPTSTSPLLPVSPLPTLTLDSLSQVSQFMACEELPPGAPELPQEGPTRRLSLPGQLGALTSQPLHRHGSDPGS

Turning to `COc1cc(-c2cn(CC(=O)N(c3ccccc3)c3ccccc3)nn2)ccc1-n1cnc(C)c1`, the IC50 in test [1] is over 10000 nM; in test [2] it was 1630 nM.
As to `COc1cc(-c2cn(CC(=O)N(c3ccccc3)C3CCCCC3)nn2)ccc1-n1cnc(C)c1`, the IC50 in test [1] worked out at 8710 nM; in test [2] it was 620 nM.
As for `COc1cc(-c2cn(CC(=O)Nc3cccc4ccccc34)nn2)ccc1-n1cnc(C)c1`, the IC50 is 26700 nM in test [3], 4850 nM in test [1], over 10000 nM in test [4] and 610 nM in test [2].
As to `COc1cc(-c2cn(CC(=O)Nc3ccc4c(c3)OC(F)(F)O4)nn2)ccc1-n1cnc(C)c1`, the IC50 is 29600 nM in test [3], 2070 nM in test [1] and 450 nM in test [2].
For `COc1cc(-c2cn(CC(=O)NC3C4CC5CC(C4)CC3C5)nn2)ccc1-n1cnc(C)c1` (configuration not stated) the same measures were over 50000 nM, over 10000 nM and 680 nM.
Consider `COc1cc(-c2cn(CC(=O)N(Cc3ccc(F)cc3)C3C4CC5CC(C4)CC3C5)nn2)ccc1-n1cnc(C)c1` (configuration not stated), for which the IC50 is over 50000 nM in test [3], 1900 nM in test [1], 250 nM in test [4] and 240 nM in test [2].
Regarding `COc1cc(-c2cn(CC(=O)N(Cc3ccccc3)Cc3ccccc3)nn2)ccc1-n1cnc(C)c1`, the figures for the half-maximal inhibitory concentration (IC50) in test [3], in test [1] and in test [2] were over 50000 nM, 4420 nM and 370 nM, respectively.
For `COc1cc(-c2cn(CC(=O)N(Cc3ccccc3)[C@H](C)c3ccccc3)nn2)ccc1-n1cnc(C)c1` the same measures were over 50000 nM, 3010 nM and 230 nM.
In the same order, the values of `COc1cc(-c2cn(CC(=O)N([C@H](C)c3ccccc3)[C@H](C)c3ccccc3)nn2)ccc1-n1cnc(C)c1` are over 50000 nM, 5170 nM and 430 nM.
In the same order, the values of `COc1cc(-c2cn(CC(=O)N(C3CCCCC3)C3CCCCC3)nn2)ccc1-n1cnc(C)c1` are 9000 nM, over 10000 nM and 200 nM.
Take `COc1cc(-c2cn(CC(=O)N3CCC(c4nc5ccccc5o4)CC3)nn2)ccc1-n1cnc(C)c1`: the IC50 in test [3] was over 50000 nM; in test [1], over 10000 nM; in test [4], 10300 nM; in test [2], 940 nM.
On to `COc1cc(-c2cn(CC(=O)N(Cc3ccccc3)CC(F)(F)F)nn2)ccc1-n1cnc(C)c1`, for which the IC50 in test [3] was over 40000 nM; in test [1], 2430 nM; in test [2], 270 nM.
For `COc1cc(-c2cn(CC(=O)N(CC(F)(F)F)c3ccc4c(c3)CCC4)nn2)ccc1-n1cnc(C)c1` the same measures were 24600 nM, 1250 nM and 180 nM.
As to `COc1cc(-c2cn(CC(=O)N(CC(F)(F)F)c3ccc4c(c3)OC(F)(F)O4)nn2)ccc1-n1cnc(C)c1`, the IC50 in test [3] is 38200 nM; in test [1], 1180 nM; in test [2], 160 nM.
In the same order, the values of `COc1cc(-c2cn(CC(=O)N(CC(F)(F)F)c3ccc4ccccc4c3)nn2)ccc1-n1cnc(C)c1` are 48500 nM, 660 nM and 80 nM.
For `COc1cc(-c2cn(CC(=O)N(CC(F)(F)F)c3cccc4ccccc34)nn2)ccc1-n1cnc(C)c1` the same measures were 45100 nM, 410 nM and 90 nM.
For `COc1cc(-c2cn([C@H]3C[C@@H](C(C)(C)C)CCN(CC45CC6CC(CC(C6)C4)C5)C3=O)nn2)ccc1-n1cnc(C)c1` the same measures were over 50000 nM, 1330 nM and 240 nM.
Regarding `COc1cc(-c2cn([C@H]3C[C@@H](C(C)(C)C)CCN(CC(C)(C)C)C3=O)nn2)ccc1-n1cnc(C)c1`, the IC50 is 20000 nM in test [3], 840 nM in test [1] and 130 nM in test [2].
In the same order, the values of `COc1cc(-c2cn([C@H]3C[C@@H](C(C)(C)C)CCN(Cc4ccccc4)C3=O)nn2)ccc1-n1cnc(C)c1` are 40100 nM, 420 nM and 80 nM.
For `COc1cc(-c2cn([C@H]3CC[C@H](c4ccccc4)CN(Cc4ccccc4)C3=O)nn2)ccc1-n1cnc(C)c1` the same measures were 11100 nM, 510 nM and 80 nM.
For `COc1cc(-c2cn([C@H]3C[C@@H](C(F)(F)F)CCN(Cc4ccccc4)C3=O)nn2)ccc1-n1cnc(C)c1` the same measures were 40800 nM, 420 nM and 80 nM.
With `COc1cc(-c2cn([C@H]3C[C@@H]([Si](C)(C)C)CCN(Cc4ccccc4)C3=O)nn2)ccc1-n1cnc(C)c1`, the IC50 in test [3] turned out to be 10200 nM; in test [1], 440 nM; in test [2], 70 nM.
For `COc1cc(-c2cn([C@H]3C[C@@H](C(F)(F)F)CCN(CC(F)(F)F)C3=O)nn2)ccc1-n1cnc(C)c1` the same measures were over 50000 nM, 210 nM and 20 nM.
In the same order, the values of `COc1cc(-c2cn([C@H]3C[C@@H](C(F)(F)F)CN(CC(F)(F)F)C3=O)nn2)ccc1-n1cnc(C)c1` are over 50000 nM, 1910 nM and 290 nM.
In the same order, the values of `COc1cc(-c2cn([C@H]3CCCCN(CC(F)(F)F)C3=O)nn2)ccc1-n1cnc(C)c1` are over 50000 nM, 2210 nM and 300 nM.
On to `COc1cc(-c2cn([C@H]3C[C@@H](c4ccccc4)CCN(CC(F)(F)F)C3=O)nn2)ccc1-n1cnc(C)c1`, for which the IC50 in test [3] was over 50000 nM; in test [1] it was 150 nM; in test [2], 20 nM.
In the case of `COc1cc(-c2cn([C@H]3C[C@@H](C(C)(C)C)CCN(CC(F)(F)F)C3=O)nn2)ccc1-n1cnc(C)c1`, the IC50 in test [3] was determined as 24300 nM; in test [1] it was 170 nM; in test [2], 9 nM.
In the same order, the values of `COc1cc(-c2cn(C3CC[C@H]4CCCC[C@@H]4NC3=O)nn2)ccc1-n1cnc(C)c1` (mixture of isomers) are over 50000 nM, 3860 nM and 620 nM.
For `COc1cc(-c2cn(C3CCCC(C(C)(C)C)NC3=O)nn2)ccc1-n1cnc(C)c1` (racemic) the same measures were over 50000 nM, 5120 nM and 480 nM.
With `COc1cc(-c2cn(C3CCCCNC3=O)nn2)ccc1-n1cnc(C)c1` (racemic), the IC50 is over 50000 nM in test [3], over 10000 nM in test [1] and 4420 nM in test [2].
As for `COc1cc(-c2cn(C3C(=O)NC4CCC3C4)nn2)ccc1-n1cnc(C)c1` (racemic), the IC50 is over 50000 nM in test [3], 9870 nM in test [1] and 1090 nM in test [2].
For `COc1cc(-c2cn(C3CC(C(F)(F)F)CCNC3=O)nn2)ccc1-n1cnc(C)c1` (racemic) the same measures were over 50000 nM, 9100 nM and 1270 nM.
As for `COc1cc(-c2cn(C3CC(C(F)(F)F)CNC3=O)nn2)ccc1-n1cnc(C)c1` (racemic), the IC50 in test [3] is over 50000 nM; in test [1], 6160 nM; in test [4] it was over 30000 nM; in test [2], 1110 nM.
For `COc1cc(-c2cn(C3CC(C)(C)CCNC3=O)nn2)ccc1-n1cnc(C)c1` (racemic) the same measures were over 50000 nM, 7420 nM, 20800 nM and 1310 nM.
With `COc1cc(-c2cn(C3CC([Si](C)(C)C)CCNC3=O)nn2)ccc1-n1cnc(C)c1` (racemic), the IC50 was found to be 45300 nM in test [3], 1230 nM in test [1] and 330 nM in test [2].
In the case of `COc1cc(-c2cn(C3CC(C4CCCCC4)CCNC3=O)nn2)ccc1-n1cnc(C)c1` (racemic), the IC50 in test [3] worked out at 17000 nM; in test [1], 660 nM; in test [4], 3680 nM; in test [2] it was 160 nM.
